The results in this text go back to ChEMBL document CHEMBL1152434, “Probing the fibrate binding specificity of rat liver fatty acid binding protein” (J Med Chem, 2009).

The target in experiment [1] is T1, Fatty acid-binding protein, liver (Rattus norvegicus) (UniProt P02692).
T1 sequence (whole entry): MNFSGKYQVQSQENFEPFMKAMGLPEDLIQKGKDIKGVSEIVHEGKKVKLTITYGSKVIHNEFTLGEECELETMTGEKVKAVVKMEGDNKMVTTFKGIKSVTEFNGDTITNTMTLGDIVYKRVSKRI
Briefly: Binding affinity to rat recombinant L-FABP low affinity site expressed in Escherichia coli BL21(DE3) assessed as occupancy at a drug-protein molar ratio of 3:1 by NMR chemical shift perturbation method.

The target in experiment [2] is T1, Fatty acid-binding protein, liver (Rattus norvegicus). The experiment can be described thus: Binding affinity to rat recombinant L-FABP high affinity site expressed in Escherichia coli BL21(DE3) assessed as occupancy at a drug-protein molar ratio of 3:1 by NMR chemical shift perturbation method.
Experiment [3] addresses T2, Fatty acid-binding protein, liver (Rattus norvegicus, UniProt P02692).
T2 sequence (P02692 whole entry): T1 sequence (whole entry)
Briefly: Binding affinity to rat recombinant L-FABP high affinity site expressed in Escherichia coli BL21(DE3) at 5 deg C by fluorimetric assay. In outline: (§1)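 Steady-state ANS displacement: the fluorescent cavity probe 1-anilino-8-naphthalene sulfonic acid is bound to recombinant rat L-FABP (15N/13C-labelled, purified from E. coli). Fibrates in DMSO are titrated directly into the protein. The fall in ANS fluorescence is plotted against free ligand. A two-site competition nonlinear fit gives EC50, converted to Ki for each site.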

Experiment [4] concerns the target T2, Fatty acid-binding protein, liver. Briefly: Binding affinity to rat recombinant L-FABP high affinity site expressed in Escherichia coli BL21(DE3) at 42 deg C by fluorimetric assay. The gist of the method:
as §1

Experiment [5] has the same target. Briefly: Binding affinity to rat recombinant L-FABP high affinity site expressed in Escherichia coli BL21(DE3) at 37 deg C by fluorimetric assay. In outline: as §1
Experiment [6] shares this target. The experiment can be described thus: Binding affinity to rat recombinant L-FABP high affinity site expressed in Escherichia coli BL21(DE3) at 30 deg C by fluorimetric assay. The gist of the method: as §1
The target is the same in experiment [7]. Briefly: Binding affinity to rat recombinant L-FABP high affinity site expressed in Escherichia coli BL21(DE3) at 25 deg C by fluorimetric assay. In outline: as §1
The target is the same in experiment [8]. Briefly: Binding affinity to rat recombinant L-FABP high affinity site expressed in Escherichia coli BL21(DE3) at 20 deg C by fluorimetric assay. The gist of the method: as §1
Experiment [9] has the same target. Briefly: Binding affinity to rat recombinant L-FABP high affinity site expressed in Escherichia coli BL21(DE3) at 15 deg C by fluorimetric assay. The gist of the method:
as §1

Experiment [10] has the same target. Briefly: Binding affinity to rat recombinant L-FABP high affinity site expressed in Escherichia coli BL21(DE3) at 10 deg C by fluorimetric assay. The gist of the method: as §1
For experiment [11] the target is unchanged. The experiment can be described thus: Binding affinity to rat recombinant L-FABP low affinity site expressed in Escherichia coli BL21(DE3) at 5 deg C by fluorimetric assay. In outline: as §1
For experiment [12] the target is unchanged. The experiment can be described thus: Binding affinity to rat recombinant L-FABP low affinity site expressed in Escherichia coli BL21(DE3) at 42 deg C by fluorimetric assay. In outline: as §1
Experiment [13] shares this target. The experiment can be described thus: Binding affinity to rat recombinant L-FABP low affinity site expressed in Escherichia coli BL21(DE3) at 37 deg C by fluorimetric assay. In outline: as §1
Experiment [14] has the same target. Briefly: Binding affinity to rat recombinant L-FABP low affinity site expressed in Escherichia coli BL21(DE3) at 30 deg C by fluorimetric assay. The gist of the method: as §1
Experiment [15] shares this target. The experiment can be described thus: Binding affinity to rat recombinant L-FABP low affinity site expressed in Escherichia coli BL21(DE3) at 25 deg C by fluorimetric assay. In outline:
as §1

For experiment [16] the target is unchanged. Briefly: Binding affinity to rat recombinant L-FABP low affinity site expressed in Escherichia coli BL21(DE3) at 20 deg C by fluorimetric assay. In outline:
as §1

Experiment [17] has the same target. Briefly: Binding affinity to rat recombinant L-FABP low affinity site expressed in Escherichia coli BL21(DE3) at 15 deg C by fluorimetric assay. In outline:
as §1

For experiment [18] the target is unchanged. Briefly: Binding affinity to rat recombinant L-FABP low affinity site expressed in Escherichia coli BL21(DE3) at 10 deg C by fluorimetric assay. The gist of the method: as §1

SMILES strings stand for the structures. The source made the active and inactive calls. No cut-off for these calls is given here.

On to `CC(C)(Oc1ccc(C2CC2(Cl)Cl)cc1)C(=O)O` (stereo not given), for which the Activity in experiment [1] stood at 85%; in experiment [2], 100%.
On the same counts, the results for `CC(C)(Oc1ccc(CCNC(=O)c2ccc(Cl)cc2)cc1)C(=O)O` are 93% and “inactive”.
For `Cc1ccc(C)c(OCCCC(C)(C)C(=O)O)c1` the same measures were 79% and 100%.
Broadly, the Kd is the concentration at which binding is half-saturated. Regarding `CCOC(=O)C(C)(C)Oc1ccc(Cl)cc1` [CLOFIBRATE], the Kd was determined as 6 µM in experiment [3]; 12 µM in experiment [4]; 11 µM in [5]; 9.6 µM in experiment [6]; 8.9 µM in [7]; 7.8 µM in experiment [8]. Also, the values for the dissociation constant (Kd) in [9] and in experiment [10] were 7.3 µM and 6.7 µM, respectively. The result in experiment [1] was inactive. Besides, in [2], the Activity was 99%.
For `CC(C)OC(=O)C(C)(C)Oc1ccc(C(=O)c2ccc(Cl)cc2)cc1` [FENOFIBRATE], the dissociation constant Kd in experiment [11] was 0.13 µM; in experiment [3], 0.018 µM; in experiment [12], 0.36 µM; in experiment [13], 0.32 µM; in experiment [5], 0.062 µM; in experiment [14] it was 0.27 µM. Also, the Kd was determined as 0.041 µM in experiment [6]; 0.25 µM in experiment [15]; 0.032 µM in experiment [7]; 0.2 µM in [16]; 0.027 µM in [8]; 0.024 µM in [9]. Further, the results for the Kd in experiment [17], in [10] and in experiment [18] were 0.16 µM, 0.023 µM and 0.15 µM, respectively. Further, the Activity in experiment [1] and in [2] was 100% in each case.
`CC(C)(Oc1ccc(C(=O)c2ccc(Cl)cc2)cc1)C(=O)O` [FENOFIBRIC ACID]: the Kd in experiment [11] came out at 18 µM; in [3] it was 0.094 µM; in experiment [12] it was 29 µM; in experiment [13], 28 µM; in experiment [5] it was 0.42 µM; in experiment [14], 27 µM. Further, the dissociation constant Kd came to 0.36 µM in experiment [6]; 24 µM in experiment [15]; 0.34 µM in experiment [7]; 23 µM in experiment [16]; 0.22 µM in [8]; 0.16 µM in experiment [9]. Besides, the results for the equilibrium dissociation constant (Kd) in experiment [17], in experiment [10] and in experiment [18] were 20 µM, 0.1 µM and 19 µM, respectively. The Activity in experiment [1] came to 96%; in experiment [2], 100%.
